Most compounds without a hit are left out; they make up all but 3.5% or so of the library.
MrgX1 antag – human MrgX1 receptor antagonism, primary screen | B-score at 10 µM | actives 1.3% (n = 310,000) | MRGX1-HEK293 calcium flux, Fluo-4, BAM8-22 antagonism; active compounds read low | Q96LB2;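 active = calcium-response B-score plate-corrected more than 3 library SD below zero, starting fluorescence within 5 deviations, no agonist response on first addition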;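 also: peak minus trough fluorescence over baseline after final BAM8-22 challenge near maximal dose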
Target sequence (Q96LB2 whole entry, looked up): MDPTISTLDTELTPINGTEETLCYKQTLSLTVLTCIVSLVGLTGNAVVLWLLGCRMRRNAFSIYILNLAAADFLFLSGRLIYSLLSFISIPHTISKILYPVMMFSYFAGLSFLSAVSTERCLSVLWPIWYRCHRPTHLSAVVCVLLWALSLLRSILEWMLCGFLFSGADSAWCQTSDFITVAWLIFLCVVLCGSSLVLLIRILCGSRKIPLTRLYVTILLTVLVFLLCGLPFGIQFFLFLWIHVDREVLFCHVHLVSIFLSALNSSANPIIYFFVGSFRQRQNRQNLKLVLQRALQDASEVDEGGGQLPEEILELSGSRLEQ
MrgX1 agonist – human MrgX1 receptor agonism, primary screen; B-score at 10 µM; Q96LB2; AID 588627; actives 0.44% (n = 310,000); MrgX1-HEK293 cells, Fluo-4 calcium fluorescence, agonist mode; active compounds read high;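 active = calcium response B-score plate-corrected fluorescence ratio at least 3 library SD, with starting fluorescence B-score inside 5 SD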
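Test system: HEK293 cells stably expressing human MrgX1 receptor; amount: 15,000 cells per well; doses: compound delivered in addition one of three; times: overnight plating before 1 h dye loading; detection: Fluo-4 NW calcium-flux fluorescence, kinetic read; read-out basis: B-scored fluorescence response ratio; controls: positive and negative controls per plate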
MrgX1 PAM – human MrgX1 positive allosteric modulation, primary screen | Q96LB2 | MrgX1-HEK293, Fluo-4 calcium flux, FDSS; active compounds read high | B-score at 10 µM | actives 0.63% (n = 310,000);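 active = plate-corrected calcium response at least 3 library SD above typical, normal starting fluorescence, not activating the receptor alone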;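 also: compound read alongside a low EC10 to EC30 dose of BAM8-22 agonist; peak minus trough fluorescence over baseline measured at the second addition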
RGS4 pot – potentiators or activators of RGS4. HEK293 M3R/inducible RGS4, carbachol calcium flux Fluo4; active compounds read low. B-score at 10 µM. actives 0.92% (n = 310,000). AID 463111;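 active = B-score of the integrated calcium signal more than 4 SD below the library mean, with starting fluorescence not abnormally high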;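 also: negative B-score means reduced calcium response which marks RGS4 activation or potentiation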
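System – HEK293 FlpIn-TREx cells, stable M3R, doxycycline-inducible RGS4 · Reagent – ECmax carbachol challenge · Times – compound preincubation 20 min at room temperature before agonist · Technique – Fluo4 fluorescence kinetic imaging of calcium · Measure – B score of integrated Fluo4 ratio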
RGS4 inh – human RGS4 inhibition | HEK293 M3R/RGS4 inducible, Fluo-4 calcium flux; active compounds read high; triggered by carbachol at its EC20 | B-score at 10 µM | actives 0.45% (n = 310,000);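 active = B-score, a plate-corrected calcium signal, over three deviations above library mean, with baseline fluorescence within five deviations of library mean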;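 also: RGS4 expression induced by doxycycline in cells with stable M3 receptor; B-score is computed from the integrated fluorescence ratio over baseline after carbachol; higher B-score means a larger calcium signal and so more RGS4 inhibition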
Target sequence (P49798 whole entry, looked up): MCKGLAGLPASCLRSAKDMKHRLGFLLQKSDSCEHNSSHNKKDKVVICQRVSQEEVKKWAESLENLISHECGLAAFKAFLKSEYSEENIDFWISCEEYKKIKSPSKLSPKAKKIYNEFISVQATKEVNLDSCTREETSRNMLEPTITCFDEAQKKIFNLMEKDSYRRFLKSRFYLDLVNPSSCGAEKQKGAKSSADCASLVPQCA
RGS4 inh valid – validation of RGS4 inhibitors | shares compounds with RGS4 inh | HEK293 M3R/RGS4, carbachol calcium Fluo-4 fluorescence; carbachol added at its EC20; 0 = buffer wells, 100 = carbachol control | calcium response, % at 10 µM | actives 65% (n = 1,700);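 active = duplicate-averaged calcium response above the buffer-only control mean plus 5 SD of those controls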;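 also: integrated fluorescence ratio F max minus min over baseline F0; higher response in RGS4-induced cells means RGS4 inhibition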
RGS4 uninduced – non-induced cell nonspecific activity of RGS4 inhibitors; shares compounds with RGS4 inh; HEK293 M3R non-induced, carbachol calcium Fluo-4; submaximal (EC20) carbachol stimulus; buffer wells 0%, carbachol control wells 100%; activity (percent), % at 10 µM; actives 20% (n = 1,900); call rule not given here;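 also: RGS4 induction absent so cells express M3R without RGS4; higher means more calcium signal and flags a non-specific hit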
RGS4 inh ctr2 – second counter-screen for RGS4 inhibitors: non-induced cells without carbachol. calcium response (agonist-mode artifact), % at 10 µM. AID 493001. shares compounds with RGS4 inh. actives 22% (n = 1,900). HEK293 M3R/RGS4 non-induced, Fluo-4 calcium, no carbachol; normalised: buffer wells 0%, carbachol wells 100%;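 active = duplicate-averaged calcium rise in uninduced cells above buffer wells' mean plus 5 SD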
* marks the source's active call; other numbers are inactive results; i = inactive; nt = not tested or not shown.

SMILES | MrgX1 antag | MrgX1 agonist | MrgX1 PAM | RGS4 pot | RGS4 inh | RGS4 inh valid | RGS4 uninduced | RGS4 inh ctr2
Cc1ccc(CNC(=O)C(NS(=O)(=O)c2cccs2)C(C)C)cc1 (stereo unspecified) | i | i | i | i | i | nt | nt | nt
COCCn1ccc2c(OCC(=O)NCCc3ccc(OC)c(OC)c3)cccc2c1=O | i | i | i | i | i | nt | nt | nt
COc1cccc(OC)c1OCCCNC1CCCC1 | i | i | i | i | i | nt | nt | nt
Cc1ccc(C(=O)NC2CCS(=O)(=O)C2)cc1S(=O)(=O)N1CCCC1 (stereo unspecified) | i | i | i | i | i | nt | nt | nt
O=C(c1ccncc1)N1N=C(c2ccc(Br)cc2)CC1c1ccccc1O (stereo unspecified) | i | i | i | i | i | nt | nt | nt
CN(C(=O)COC(=O)c1cc(S(=O)(=O)N2CCOCC2)ccc1F)C1CCS(=O)(=O)C1 (stereo unspecified) | i | i | i | i | i | nt | nt | nt
CCOc1ccc(NC(C(=O)Nc2cccc(C(C)=O)c2)c2ccccc2)cc1 (stereo unspecified) | i | i | i | i | i | nt | nt | nt
CC1CCCC(C)N1C(=O)COC(=O)Cc1ccc(Cl)cc1 (stereo unspecified) | i | i | i | i | i | nt | nt | nt
COc1ccc(-c2cc(C(=O)Nc3cc(OC)cc(C(=O)Nc4cccc(C(F)(F)F)c4)c3)[nH]n2)cc1 | i | i | i | i | i | nt | nt | nt
COc1ccccc1/C=C/C=N/n1c(-c2cc(C)[nH]n2)n[nH]c1=S | i | i | i | i | i | nt | i | i
CC(C)Sc1cc(N2CCOCC2)nc(-c2ccc(Cl)cc2)n1 | i | i | i | i | 5.2* | 12%* | 28%* | i
O=C(NCc1ccncc1)C(=O)Nc1nc2ccccc2s1 | i | i | i | i | i | nt | nt | nt
CN1c2cccc3cccc(c23)N(C)C1c1cccs1 | i | i | i | i | i | nt | nt | nt
CCC(=O)c1cc(F)c(N2CCN(S(=O)(=O)c3ccc(C)cc3)CC2)cc1C | i | i | i | i | i | nt | nt | nt
C/C(=N\N=C1\NC(=O)C(CC(=O)Nc2ccc(C)c(Cl)c2)S1)C(C)(C)C (stereo unspecified) | i | i | i | i | 7.5* | 70%* | i | i
S=c1[nH]nc(-c2cc(-c3ccsc3)n[nH]2)n1-c1cccc2ccccc12 | i | i | i | i | 6.1* | 11%* | i | i
Cc1cc(Cl)n2c(nc3cc(F)c(F)cc32)c1C#N | nt | nt | nt | i | 7.5* | 13%* | i | 9.5%*
CNC(=O)C(=O)NCC1OCCCN1S(=O)(=O)c1ccc(F)cc1C (stereo unspecified) | i | i | i | i | i | nt | nt | nt
CCCc1sc(N/N=C/c2ccccn2)nc1-c1ccc(Br)cc1 | i | i | i | i | i | nt | i | i
COc1nc(Nc2cccc(C)c2)nc(N2CCCCC2)n1 | i | i | i | i | i | i | i | i
O=C(COC(=O)/C=C/c1cccs1)Nc1nc(-c2cccc(Br)c2)cs1 | i | i | i | i | i | i | i | 12%*
COc1cc(-c2ccc3oc(-c4ccsc4)cc3c2)cc(OC)c1OC | i | i | i | i | i | nt | nt | nt
O=C(CC(=O)c1ccccc1)Nc1cc([N+](=O)[O-])ccc1Cl | i | i | i | i | i | nt | nt | nt
COc1ccc(-c2[nH]ncc2CN2CCCO2)cc1F | i | i | i | i | i | nt | nt | nt
CCOC(=O)[C@H]1[C@H]2COc3cc(OC)ccc3[C@@H]2N2C(=O)N(c3cccc(Cl)c3)C(=O)[C@@]12C | i | i | i | i | i | i | i | i
SMILES | MrgX1 antag | MrgX1 agonist | MrgX1 PAM | RGS4 pot | RGS4 inh | RGS4 inh valid | RGS4 uninduced | RGS4 inh ctr2
CCOC(=O)[C@@H]1[C@H]2COc3ccc(Br)cc3[C@H]2N2C(=O)N(c3cccc(Cl)c3)C(=O)[C@]12C | i | i | i | i | i | i | i | i
COc1cc(/C=C2/C(=O)NN(c3ccc(Cl)cc3)C2=O)ccc1OC(=O)c1ccco1 | i | i | i | i | i | nt | i | 8.5%*
CCn1c(CNC(=O)c2ccco2)nnc1SCC(=O)c1ccc(OC)cc1 | i | i | i | i | i | nt | nt | nt
COC(=O)c1c(NC(=O)COC(=O)c2ccc(Cl)cc2[N+](=O)[O-])sc2c1CCCCC2 | i | i | i | i | i | nt | nt | nt
CC(C)C(=O)Nc1ccc(C(=O)NNC(=S)NC(=O)c2ccccc2[N+](=O)[O-])cc1 | i | i | i | i | i | nt | nt | nt
OCCN1CCN(C2Cc3cc(Cl)ccc3Sc3ccc(Cl)cc32)CC1 (stereo unspecified) (tested in a mixture with another compound) | i | i | i | i | i | nt | nt | nt
OCCN(CCO)c1ccc(C(c2ccccc2Cl)c2ccc(N(CCO)CCO)cc2Cl)c(Cl)c1 | i | i | i | i | i | i | i | 15%*
COn1c(-c2ccc(Cl)cc2)nc2ncccc21 | i | i | i | i | i | nt | nt | nt
Nc1nc2c(ncn2[C@H]2C[C@H](O)[C@@H](CO)O2)c(=O)[nH]1 | i | i | i | i | i | nt | nt | nt
O=C(/C=C/c1cccc(Cl)c1)c1ccc([N+](=O)[O-])o1 | i | i | i | i | 14* | 18%* | 34%* | 7.0%*
Oc1c(Br)cc(Br)cc1CNc1ccc(F)cc1 | i | i | i | i | 6.5* | i | i | i
N#CC1=C(N)N=C(SCc2cccc3ccccc23)C(C(N)=O)C12CCCCC2 (stereo unspecified) | i | i | i | i | 5.9* | 16%* | i | i
Cc1cc(OCc2cc(C(=O)N(C)C3CCOC3)no2)cc(C)c1Cl (stereo unspecified) | i | i | i | i | i | nt | nt | nt
COc1ccc(Cc2noc(CN3CCNC(=O)CC3)n2)cc1OC | i | i | i | i | i | nt | nt | nt
Cc1ccc(C2C(C#N)=C3N=C(N)c4ccccc4N3C3=C2C(=O)CCC3)cc1 (stereo unspecified) | i | i | i | i | i | nt | i | i
COc1ccc(/C=C/C(=O)C(C)(C)C)cc1OC | i | i | i | i | i | nt | nt | nt
